The source made the active and inactive calls. The rule behind the calls is not given here.
Key:
U2OS = assay: Inhibition of Wnt/beta-catenin in human U2OS cells assessed as internalization of frizzled-GFP at 12.5 uM after 6 hrs by confocal microscopic analysis; type: cell-based
Summary of the method: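 U2OS cells stably expressing Frizzled1-GFP, plated 24 h, then exposed to 12.5 μM compound or DMSO for 6 h at 37 °C. Fixed with 4% paraformaldehyde and imaged by confocal microscopy (488 nm excitation). Punctate scored blind twice on a 0–5 scale against DMSO control.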

HEK293 = assay: Inhibition of Wnt/beta-catenin in HEK293 cells assessed as inhibition of Wnt3A-stimulated TOPFlash activity after 8 hrs; type: cell-based; settings: Homo sapiens, HEK293, 8 h
Summary of the method: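 HEK293 cells stably carrying p8xTOPFlash and Renilla pRL-TK, seeded at 100% confluency. Cells given Wnt-3A conditioned medium (from L Wnt-3A cells) containing compound (0.04–10 μM) or DMSO for 8 h. Lysed and read by dual luciferase, firefly normalized to Renilla, Wnt3A+DMSO = 100%. IC50 fit, mean ± SEM, n ≥ 2.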

HCT-116 [1] = assay: Cytotoxicity against human HCT116 cells assessed as growth inhibition up to 10 uM after 72 hrs by MTS assay; type: functional, cell-based
Summary of the method: (§1)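 HCT116 colon cancer cells seeded at 5000 cells/well, exposed to compound at 0.04–10 μM for 72 h, then read by colorimetric MTS. Viability normalized to DMSO set at 100%. IC50 from curve fit, mean ± SEM, n = 3.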

HCT-116 [2] = assay: Cytotoxicity against human HCT116 cells assessed as growth inhibition after 72 hrs by MTS assay; type: functional, cell-based; settings: HCT-116, 72 h; summary of the method: as §1
[3] = Oral bioavailability in Sprague-Dawley rat at 5 mg/kg; type: ADME, organism-based; settings: in vivo
[4] = Total clearance in Sprague-Dawley rat at 2 mg/kg, iv; type: ADME, organism-based; settings: in vivo
[5] = Volume of distribution at steady state in Sprague-Dawley rat at 2 mg/kg, iv; type: ADME, organism-based; settings: in vivo
Plasma [6] = assay: Drug uptake in plasma of CD1 mouse at 200 mg/kg, po by LC/MS-MS analysis; type: ADME, organism-based; settings: in vivo
Summary of the method: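 CD1 mice gavaged at 200 mg/kg with a solution (20 mg/ml) in 90% PEG 300 / 10% 1-methyl-2-pyrrolidinone. Blood sampled predose and at 0.25, 0.5, 1, 2, 4, 8 h. Plasma analyzed by LC/MS–MS, including for a potential active metabolite.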

Plasma [7] = assay: Drug level in CD1 mouse plasma treated with DK-520 at 200 mg/kg, po measured for 24 hrs by LC/MS-MS analysis; type: ADME, organism-based; settings: in vivo
Summary of the method: (§2)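 CD1 mice given prodrug orally as a solution in corn oil (20 mg/ml) at 200 mg/kg. Niclosamide in plasma quantified by LC/MS–MS, reported as ng/mL, mean ± SEM.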

[8] = Cytotoxicity against human breast cancer cells assessed as growth inhibition after 72 hrs by Cell Titer Glo Assay; type: functional, cell-based; settings: Cancer cell lines, pooled result: one value given for 7 cell lines, strains, targets or settings
[9] = Lipophilicity, log P of the compound at pH <=4; type: physicochemical; settings: octanol/water
[10] = Distribution coefficient, log D of the compound at pH 7; type: physicochemical; settings: octanol/water
[11] = Half life in Sprague-Dawley rat at 2 mg/kg, iv; type: ADME, organism-based; settings: in vivo
Plasma [12] = assay: Drug metabolism in CD1 mouse plasma assessed as niclosamide production at 200 mg/kg, po measured for 24 hrs by LC/MS-MS analysis; type: ADME, organism-based; settings: in vivo; summary of the method: as §2
Mus musculus [13] = assay: Tmax in CD1 mouse assessed as niclosamide at 200 mg/kg, po; type: ADME, organism-based; settings: in vivo; summary of the method: as §2
Mus musculus [14] = assay: Cmax in CD1 mouse assessed as niclosamide at 200 mg/kg, po; type: ADME, organism-based; design: dose 200 mg/kg, route oral; settings: in vivo; summary of the method: as §2
Mus musculus [15] = assay: Tlast in CD1 mouse assessed as niclosamide at 200 mg/kg, po; type: ADME, organism-based; settings: in vivo; summary of the method: as §2
Mus musculus [16] = assay: Clast in CD1 mouse assessed as niclosamide at 200 mg/kg, po; type: ADME, organism-based; settings: in vivo; summary of the method: as §2
Mus musculus [17] = assay: AUClast in CD1 mouse assessed as niclosamide at 200 mg/kg, po; type: ADME, organism-based; design: dose 200 mg/kg, route oral, time 0 - last; settings: in vivo; summary of the method: as §2
Mus musculus [18] = assay: Half life in CD1 mouse assessed as niclosamide at 200 mg/kg, po measured for 45 to 240 mins; type: ADME, organism-based; settings: in vivo; summary of the method: as §2
Mus musculus [19] = assay: Half life in CD1 mouse assessed as niclosamide at 200 mg/kg, po measured for 24 to 48 hrs; type: ADME, organism-based; settings: in vivo; summary of the method: as §2
Mus musculus [20] = assay: Toxicity in NOD/SCID mouse assessed as change in body weight at 200 mg/kg, po administered 6 days a week for 3 weeks; type: organism-based; settings: in vivo
Summary of the method: (§3)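 NOD/SCID mice dosed orally with 200 mg/kg in corn oil, or corn oil vehicle, 6 days a week for 3 weeks. Observed throughout for side effects and behavior. Body weight taken on the first dosing day (week 0) and on the day after the last dose (week 3).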

Mus musculus [21] = assay: Toxicity in NOD/SCID mouse assessed as change in behavior at 200 mg/kg, po administered 6 days a week for 3 weeks; type: organism-based; settings: in vivo; summary of the method: as §3

## O=C(Nc1c(Cl)cccc1Cl)c1cc(Cl)ccc1O
U2OS
  inhibition: inactive
HEK293
  IC50: > 12000 nM
HCT-116 [1]
  growth inhibition (GI): inactive

## O=C(Nc1ccc(C(F)(F)F)cc1F)c1cc(Cl)ccc1O
U2OS
  inhibition: Active
HEK293
  IC50: 550 nM

## O=C(Nc1cccc(Cl)c1)c1cc(Cl)ccc1O
U2OS
  inhibition: Active
HEK293
  IC50: 1650 nM

## O=C(Nc1ccc([N+](=O)[O-])cc1)c1cc(Cl)ccc1O
U2OS
  inhibition: Active
HEK293
  IC50: 990 nM

## O=C(Nc1ccc(Cl)cc1)c1cc(Cl)ccc1O
U2OS
  inhibition: Active
HEK293
  IC50: 1300 nM

## O=C(Nc1cc(Cl)ccc1Cl)c1cc(Cl)ccc1O
U2OS
  inhibition: Active
HEK293
  IC50: 750 nM

## O=c1oc2ccc(Cl)cc2c(=O)n1-c1ccc(C(F)(F)F)cc1
U2OS
  inhibition: Active
HEK293
  IC50: 320 nM

## CN(C(=O)c1cc(Cl)ccc1O)c1ccc(C(F)(F)F)cc1
U2OS
  inhibition: inactive
HEK293
  IC50: > 12000 nM

## CC(=O)c1ccc(NC(=O)c2cc(Cl)ccc2O)cc1
U2OS
  inhibition: inactive
HEK293
  IC50: 6420 nM

## O=C(NC(=O)c1cc(Cl)ccc1O)c1ccc(C(F)(F)F)cc1
U2OS
  inhibition: inactive
HEK293
  IC50: > 12000 nM

## O=C(Nc1ccc([N+](=O)[O-])cc1Cl)c1cc(Cl)ccc1O [NICLOSAMIDE]
U2OS
  inhibition: Active
HEK293
  IC50: 340 nM
HCT-116 [2]
  IC50: 450 nM
[3]
  bioavailability: 10%
[4]
  clearance: 20 mL/min/kg
[5]
  Vd: 0.9 L/kg
Plasma [6]
  Drug uptake: Active
Plasma [7]
  Drug metabolism: metabolite_detected
[8]
  IC50: 130 nM
[9]
  logP: 5.95
[10]
  logD: 4.48

## O=c1oc2ccc(Cl)cc2c(=O)n1-c1ccc(C(F)(F)F)cc1Cl
U2OS
  inhibition: Active
HEK293
  IC50: 330 nM
HCT-116 [2]
  IC50: 550 nM
Plasma [6]
  Drug uptake: Active

## O=C(Nc1ccc(F)c(Cl)c1)c1cc(Cl)ccc1O
U2OS
  inhibition: Active
HEK293
  IC50: 1210 nM

## O=C(Nc1ccc(C(F)(F)F)cc1Cl)c1cc(Cl)ccc1O
U2OS
  inhibition: Active
HEK293
  IC50: 560 nM
HCT-116 [2]
  IC50: 540 nM
[3]
  bioavailability: 15%
[4]
  clearance: 39 mL/min/kg
[5]
  Vd: 1.1 L/kg
[11]
  half-life: 3.7 h

## CS(=O)(=O)c1ccc(NC(=O)c2cc(Cl)ccc2O)c(Cl)c1
U2OS
  inhibition: inactive
HEK293
  IC50: 7660 nM

## O=C(Nc1cc(Cl)cc(Cl)c1)c1cc(Cl)ccc1O
U2OS
  inhibition: Active
HEK293
  IC50: 700 nM

## O=C(Nc1ccc(F)cc1Cl)c1cc(Cl)ccc1O
U2OS
  inhibition: Active
HEK293
  IC50: 1410 nM

## O=C(Nc1ccccc1)c1ccc(NC(=O)c2cc(Cl)ccc2O)cc1
U2OS
  inhibition: inactive
HEK293
  IC50: 32900 nM

## NC(=O)c1ccc(NC(=O)c2cc(Cl)ccc2O)cc1
U2OS
  inhibition: inactive
HEK293
  IC50: > 12000 nM

## O=C(Nc1ccccc1)c1cc(Cl)ccc1O
U2OS
  inhibition: inactive
HEK293
  IC50: 11800 nM

## O=c1oc2ccc(Cl)cc2c(=O)n1-c1ccc([N+](=O)[O-])cc1Cl
HEK293
  IC50: 370 nM

## O=C(Nc1ccc(C(F)(F)F)cc1)c1cc(Cl)ccc1O
U2OS
  inhibition: Active
HEK293
  IC50: 290 nM
HCT-116 [2]
  IC50: 670 nM

## O=C(Nc1cccc(C(F)(F)F)c1)c1cc(Cl)ccc1O
U2OS
  inhibition: Active
HEK293
  IC50: 890 nM

## O=C(Nc1ccc(F)cc1F)c1cc(Cl)ccc1O
U2OS
  inhibition: inactive
HEK293
  IC50: 4020 nM

## O=C(Nc1ccc(Cl)cc1Cl)c1cc(Cl)ccc1O
U2OS
  inhibition: Active
HEK293
  IC50: 420 nM
HCT-116 [2]
  IC50: 1180 nM
[3]
  bioavailability: 12%
[4]
  clearance: 27 mL/min/kg
[5]
  Vd: 0.3 L/kg
[11]
  half-life: 2.6 h

## O=C(Nc1ccc(F)cc1)c1cc(Cl)ccc1O
U2OS
  inhibition: inactive
HEK293
  IC50: 3840 nM

## CCOC(=O)Oc1ccc(Cl)cc1C(=O)Nc1ccc(C(F)(F)F)cc1Cl
U2OS
  inhibition: Active
HEK293
  IC50: 340 nM
HCT-116 [2]
  IC50: 510 nM

## CC(=O)Oc1ccc(Cl)cc1C(=O)Nc1ccc(C(F)(F)F)cc1Cl
U2OS
  inhibition: Active
HEK293
  IC50: 320 nM

## O=C(Nc1c(F)cccc1F)c1cc(Cl)ccc1O
HEK293
  IC50: > 12000 nM

## O=C(Nc1ccc(Cl)c(Cl)c1)c1cc(Cl)ccc1O
U2OS
  inhibition: Active
HEK293
  IC50: 730 nM

## O=C(Nc1ccccc1Cl)c1cc(Cl)ccc1O
U2OS
  inhibition: inactive
HEK293
  IC50: 3050 nM

## CCCCCCCC(=O)Oc1ccc(Cl)cc1C(=O)Nc1ccc([N+](=O)[O-])cc1Cl
U2OS
  inhibition: Active
HEK293
  IC50: 230 nM
HCT-116 [2]
  IC50: 610 nM
Plasma [12]
  Drug metabolism: metabolite_detected
Mus musculus [13]
  Tmax: 0.75 h
Mus musculus [14]
  Cmax: 6100 ng/mL
Mus musculus [15]
  Tlast: 72 h
Mus musculus [16]
  Clast: 49 ng/mL
Mus musculus [17]
  AUClast: 22400 ng·h/mL
Mus musculus [18]
  t1/2: 0.69 h
Mus musculus [19]
  t1/2: 12.2 h
Mus musculus [20]
  Activity: Non-toxic
Mus musculus [21]
  Activity: Non-toxic

## O=S(=O)(Nc1ccc(C(F)(F)F)cc1Cl)c1cc(Cl)ccc1O
U2OS
  inhibition: inactive
HEK293
  IC50: 2570 nM

## O=C(NCc1ccc(C(F)(F)F)cc1)c1cc(Cl)ccc1O
U2OS
  inhibition: inactive
HEK293
  IC50: 15100 nM

## O=C(c1ccccc1)c1ccc(NC(=O)c2cc(Cl)ccc2O)cc1
U2OS
  inhibition: inactive
HEK293
  IC50: 15000 nM

## O=C(Nc1cc(Cl)ccc1O)c1ccc([N+](=O)[O-])cc1
HEK293
  IC50: > 12000 nM

— ChEMBL document CHEMBL3603766, “Structure-activity studies of Wnt/β-catenin inhibition in the Niclosamide chemotype: Identification of derivatives with improved drug exposure” (Bioorg Med Chem, 2015)
